From ChEMBL document CHEMBL1157626, “A concise synthesis of 1,4-dihydro-[1,4]diazepine-5,7-dione, a novel 7-TM receptor ligand core structure with melanocortin receptor agonist activity” (Bioorg Med Chem, 2010)
The source made the active and inactive calls. The calls are words filed in the database; no cut-off is given here.

Key:
[1] = tested on: Rattus norvegicus; assay: Anorexigenic activity in lean Sprague-Dawley rat assessed as suppression of peptide YY-induced nocturnal food intake during dark cycle period at 25 mg/kg, po administered 30 mins before peptide YY challenge; assay type: functional, organism-based; design: dose 25 mg/kg
In short: (§1)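 Sated lean Sprague-Dawley rats with third-ventricle cannulae dosed by oral gavage at 10:30 AM. Vehicle was 50% PEG500/25% EtOH/25% water. 0.23 nmol PYY given ICV in sterile saline at 11:00 AM. Intake logged every half hour through the light period and the dark cycle (6 PM–6 AM). N = 5/group.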

[2] = AUC (0 to infinity) in Sprague-Dawley rat at 10 mg/kg, po; assay type: ADME, organism-based; design: dose 10 mg/kg, route oral, time infinity; details: plasma
In short: (§2)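 Single oral dose to Sprague Dawley rats, given as a suspension in 50% PEG/25% EtOH/25% H2O. Plasma samples collected over time to build the pharmacokinetic profile.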

[3] = tested on: Rattus norvegicus; assay: Anorexigenic activity in lean Sprague-Dawley rat assessed as suppression of nocturnal food intake during dark cycle period at 25 mg/kg, po administered prior to onset of nocturnal cycle; assay type: functional
[4] = molecular target: T1, Melanocortin receptor 4 (Homo sapiens, UniProt P32245); assay: Agonist activity at human MC4R expressed in CHO cells after 4 hrs by luciferase reporter gene assay; assay type: functional, cell-based; details: read-out: pEC50 (converted)
T1 sequence (P32245 whole entry): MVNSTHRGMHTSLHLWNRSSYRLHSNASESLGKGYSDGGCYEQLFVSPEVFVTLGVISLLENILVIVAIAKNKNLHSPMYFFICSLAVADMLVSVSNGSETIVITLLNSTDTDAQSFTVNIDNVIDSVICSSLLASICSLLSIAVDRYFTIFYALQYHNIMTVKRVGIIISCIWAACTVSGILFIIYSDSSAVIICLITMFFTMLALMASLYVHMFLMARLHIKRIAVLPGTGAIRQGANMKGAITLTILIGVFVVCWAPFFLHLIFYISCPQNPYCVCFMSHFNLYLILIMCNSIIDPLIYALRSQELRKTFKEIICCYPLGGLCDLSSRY
In short: (§3)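 CHO-6xCRE-luc+ cells expressing the human receptor, plated at 4000 cells/well in DMEM/F12 with 10% FBS 48 h before assay. Switched to serum-free medium 16 h before compound addition, then incubated 4 h at 37 °C. Luciferase read after 10 min dark adaptation. Activity expressed as % of fold stimulation by 1 × 10^-7 M NDP-aMSH (duplicate control wells).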

[5] = molecular target: T2, Melanocyte-stimulating hormone receptor (Homo sapiens, UniProt Q01726); assay: Agonist activity at human MC1R expressed in CHO cells after 4 hrs by luciferase reporter gene assay relative to alpha-melanocyte stimulating hormone; assay type: functional, cell-based; design: concentration or dose not given beside the values; in short: as §3
Target sequence in this assay (Q01726 whole entry, looked up): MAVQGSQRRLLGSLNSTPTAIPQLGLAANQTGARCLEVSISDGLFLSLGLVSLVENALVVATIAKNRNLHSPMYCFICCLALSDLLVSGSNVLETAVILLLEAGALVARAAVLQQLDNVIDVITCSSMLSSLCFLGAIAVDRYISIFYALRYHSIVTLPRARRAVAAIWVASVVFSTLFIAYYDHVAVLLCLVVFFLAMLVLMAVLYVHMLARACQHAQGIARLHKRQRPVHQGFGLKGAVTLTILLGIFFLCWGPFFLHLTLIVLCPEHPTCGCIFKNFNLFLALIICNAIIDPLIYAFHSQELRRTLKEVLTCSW

[6] = molecular target: T2, Melanocyte-stimulating hormone receptor; assay: Agonist activity at human MC1R expressed in CHO cells after 4 hrs by luciferase reporter gene assay; assay type: functional, cell-based; details: read-out: pEC50 (converted); in short: as §3
Target sequence in this assay (Q01726 whole entry): as the sequence (Q01726 whole entry, looked up) above

[7] = Oral bioavailability in Sprague-Dawley rat at 10 mg/kg; assay type: ADME, organism-based; details: in vivo; in short: as §2
[8] = molecular target: T1, Melanocortin receptor 4; assay: Agonist activity at human MC4R expressed in CHO cells after 4 hrs by luciferase reporter gene assay relative to alpha-melanocyte stimulating hormone; assay type: functional, cell-based; in short: as §3
[9] = Tmax in Sprague-Dawley rat at 10 mg/kg, po; assay type: ADME, organism-based; design: dose 10 mg/kg, route oral; details: in vivo; in short: as §2
[10] = tested on: Rattus norvegicus; assay: Anorexigenic activity in lean Sprague-Dawley rat assessed as suppression of peptide YY-induced food intake during day light cycle period at 25 mg/kg, po administered 30 mins before peptide YY challenge; assay type: functional, organism-based; design: dose 25 mg/kg; in short: as §1
[11] = Half life in Sprague-Dawley rat at 10 mg/kg, po; assay type: ADME, organism-based; design: dose 10 mg/kg, route oral; details: in vivo; in short: as §2
[12] = Cmax in Sprague-Dawley rat at 10 mg/kg, po; assay type: ADME, organism-based; design: dose 10 mg/kg, route oral; details: in vivo; in short: as §2
[13] = tested on: Rattus norvegicus; assay: Anorexigenic activity in lean Sprague-Dawley rat assessed as suppression of peptide YY-induced food intake during day light cycle period at 5 mg/kg, po administered 30 mins before peptide YY challenge; assay type: functional, organism-based; design: dose 5 mg/kg; in short: as §1

COc1ccc(N(C(=O)CN2C=CN(c3ccccc3)C(=O)[C@H](Cc3n[nH]c4ccccc34)C2=O)C(C)C)cc1
inhibition [1]: Active | AUC(0-inf) [2]: 260 ng·h/mL | inhibition in vivo at 25 mg/kg [3]: 20% | EC50 [4]: 339 nM | Activity [5]: 82% | EC50 [6]: 15.8 nM | bioavailability [7]: 6.2% | Activity [8]: 53 | Tmax [9]: 0.67 h | inhibition [10]: Active | half-life [11]: 1.5 h | Cmax [12]: 123 ng/mL | inhibition [13]: Active
